Reference: ChEMBL document CHEMBL3243943, “Adrenoceptor blocking agents. 2. 2-(alpha-Hydroxyarylmethyl)-3,3-dimethylaziridines, a new class of selective beta2-adrenoceptor antagonists” (J Med Chem, 1978)
Activity calls are given as the source filed them. The rule behind the calls is not given here.

What was measured:
Felis catus [1] = test: Reversal of epinephrine-induced increase in mean arterial blood pressure in cat at 2.5 mg/kg, iv; type: functional
[2] = biological target: Beta-1 adrenergic receptor (Cavia porcellus, UniProt B0FL73); test: Inhibition of beta1-adrenergic receptor in guinea pig auricle assessed as reversal of isoproterenol-induced effect; settings: read-out: pA2 (converted)
[3] = biological target: Beta-2 adrenergic receptor (Cavia porcellus, UniProt Q8K4Z4); test: Inhibition of beta2-adrenergic receptor in guinea pig tracheal chain assessed as reversal of isoproterenol-induced effect after 15 mins; parameters: species or system Trachea; settings: read-out: pA2 (converted)
Felis catus [4] = test: Reversal of isoproterenol-induced increase in mean arterial blood pressure in cat assessed as pressor phase at 2.5 mg/kg, iv; type: functional
Felis catus [5] = test: Reversal of isoproterenol-induced increase in mean arterial blood pressure in cat assessed as depressor phase at 2.5 mg/kg, iv; type: functional
Heart = test: Antiarrhythmic activity against guinea pig auricle; type: functional, tissue-based; settings: Cavia porcellus
In short: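 Electrically driven isolated guinea pig auricles (Dawes method).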

Cavia porcellus = test: Anesthetic effect in guinea pig at 0.1 % by intradermal wheal method; type: functional, organism-based
[6] = biological target: Beta-2 adrenergic receptor (Cavia porcellus) (UniProt Q8K4Z4); test: Competitive inhibition of beta2-adrenergic receptor in guinea pig tracheal chain assessed as reversal of isoproterenol-induced effect at 1.376 X 10^-7 M to 2.752 X 10^-7 M after 15 mins
In short: (§1)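 Isolated guinea pig tracheal chain in Krebs bicarbonate Ringer at 36.5 ± 0.5 °C, gassed with O2 containing 5% CO2. Tone raised with acetylcholine, then cumulative isoproterenol (1×10^-5 to 1×10^-4 M) given after 15-min antagonist exposure. pA2 by linear extrapolation; mean ± SE, n experiments.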

[7] = biological target: Beta-2 adrenergic receptor (Cavia porcellus) (UniProt Q8K4Z4); test: Inhibition of beta2-adrenergic receptor in guinea pig tracheal chain assessed as reversal of isoproterenol-induced effect at 1.376 X 10^-7 M to 2.752 X 10^-7 M incubated for 15 mins followed by compound washout measured after 30 to 60 mins; settings: Trachea
[8] = biological target: Beta-2 adrenergic receptor (Cavia porcellus) (UniProt Q8K4Z4); test: Inhibition of beta2-adrenergic receptor in guinea pig tracheal chain assessed as reversal of isoproterenol-induced effect at 5.36 X 10^-9 M to 8.576 X 10^-8 M incubated for 15 mins followed by compound washout measured after 30 to 60 mins; settings: Trachea
[9] = biological target: Beta-2 adrenergic receptor (Cavia porcellus) (UniProt Q8K4Z4); test: Competitive inhibition of beta2-adrenergic receptor in guinea pig tracheal chain assessed as reversal of isoproterenol-induced effect at 5.36 X 10^-9 M to 8.576 X 10^-8 M after 15 mins; in short: as §1
[10] = biological target: Beta-2 adrenergic receptor (Cavia porcellus) (UniProt Q8K4Z4); test: Inhibition of beta2-adrenergic receptor in guinea pig tracheal chain assessed as reversal of isoproterenol-induced effect at 3.44 X 10^-8 M to 1.376 X 10^-7 M incubated for 15 mins followed by compound washout measured after 30 to 60 mins; settings: Trachea
[11] = biological target: Beta-2 adrenergic receptor (Cavia porcellus) (UniProt Q8K4Z4); test: Competitive inhibition of beta2-adrenergic receptor in guinea pig tracheal chain assessed as reversal of isoproterenol-induced effect at 3.44 X 10^-8 M to 1.376 X 10^-7 M after 15 mins; in short: as §1
Ileum = test: Cholinolytic activity in guinea pig ileum at 2.94 X 10^-7 M to 1.176 X 10^-6 M in presence of acetylcholine; type: functional, tissue-based; settings: Cavia porcellus
In short: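 Isolated guinea pig ileum in oxygenated Tyrode solution at 36.5 ± 0.5 °C. Acetylcholine used as spasmogen; antagonism of contraction by test agent assessed.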

[12] = biological target: Beta-2 adrenergic receptor (Cavia porcellus) (UniProt Q8K4Z4); test: Competitive inhibition of beta2-adrenergic receptor in guinea pig tracheal chain assessed as reversal of isoproterenol-induced effect at 5.868 X 10^-7 M to […] after 15 mins; in short: as §1
Trachea = test: Cholinolytic activity in guinea pig trachea at 2.94 X 10^-7 M to 1.176 X 10^-6 M in presence of acetylcholine; type: functional, tissue-based; settings: Cavia porcellus
In short: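 Guinea pig tracheal chain in Krebs bicarbonate Ringer at 36.5 ± 0.5 °C, gassed with O2/5% CO2. Acetylcholine responses examined in presence of test agent.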

[13] = biological target: Beta-2 adrenergic receptor (Cavia porcellus) (UniProt Q8K4Z4); test: Inhibition of beta2-adrenergic receptor in guinea pig tracheal chain assessed as reversal of isoproterenol-induced effect at 5.868 X 10^-7 M to […] incubated for 15 mins followed by compound washout measured after 30 to 60 mins; settings: Trachea

Beta-1 adrenergic receptor, sequence (B0FL73 whole entry): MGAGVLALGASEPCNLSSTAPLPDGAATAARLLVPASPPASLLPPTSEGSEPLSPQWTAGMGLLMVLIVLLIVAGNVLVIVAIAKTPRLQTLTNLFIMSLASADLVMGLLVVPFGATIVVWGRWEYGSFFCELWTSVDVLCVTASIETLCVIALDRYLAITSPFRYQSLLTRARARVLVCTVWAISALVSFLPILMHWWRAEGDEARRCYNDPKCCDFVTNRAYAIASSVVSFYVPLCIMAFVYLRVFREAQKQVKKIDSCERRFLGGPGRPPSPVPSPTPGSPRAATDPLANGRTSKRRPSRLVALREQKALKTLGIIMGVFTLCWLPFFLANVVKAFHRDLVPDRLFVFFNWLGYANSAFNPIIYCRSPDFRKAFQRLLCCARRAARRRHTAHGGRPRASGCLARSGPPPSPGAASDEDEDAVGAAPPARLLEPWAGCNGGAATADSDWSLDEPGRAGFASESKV
Beta-2 adrenergic receptor (Cavia porcellus), sequence (Q8K4Z4 whole entry, looked up): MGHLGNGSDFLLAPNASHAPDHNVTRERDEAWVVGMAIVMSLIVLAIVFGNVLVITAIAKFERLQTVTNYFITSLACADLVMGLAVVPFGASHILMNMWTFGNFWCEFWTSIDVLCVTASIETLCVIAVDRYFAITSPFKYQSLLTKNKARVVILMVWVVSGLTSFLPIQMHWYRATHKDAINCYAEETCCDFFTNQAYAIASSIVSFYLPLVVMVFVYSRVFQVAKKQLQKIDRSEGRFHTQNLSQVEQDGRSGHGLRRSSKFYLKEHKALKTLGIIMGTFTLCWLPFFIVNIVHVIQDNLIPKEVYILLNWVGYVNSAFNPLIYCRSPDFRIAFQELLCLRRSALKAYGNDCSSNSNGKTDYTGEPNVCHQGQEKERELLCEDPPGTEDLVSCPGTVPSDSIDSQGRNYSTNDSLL
Beta-2 adrenergic receptor, sequence (Q8K4Z4 whole entry): as the sequence (Q8K4Z4 whole entry, looked up) above

Compound | Kb [2] | Kb [3] | Activity (Heart) | Activity (Cavia porcellus) | Activity (Felis catus [1]) | Activity (Felis catus [5]) | further results
CC1(C)NC1C(O)c1ccccc1 (stereo in doubt; 1a) [listing 1 of 2 here] | 43.2 µM | 0.0619 µM |  |  |  |  | Activity (Felis catus [1]; 2.5 mg/kg): 0%; Activity (Felis catus [4]; 2.5 mg/kg): 20%; Activity (Felis catus [5]; 2.5 mg/kg): -10%
CC1(C)NC1C(O)c1ccccc1 (stereo in doubt; 1a) [listing 2 of 2 here] |  |  | inactive | inactive |  |  | inhibition [6]: Active; inhibition [7]: inactive
CCN(CC)CCOC(=O)c1ccc(N)cc1 |  |  | inactive | inactive |  |  | 
CC(C)NCC(O)COc1cccc2ccccc12 (stereo not drawn) [PROPRANOLOL] |  |  | inactive |  | 45% | -100% | 
CC1(C)NC1C(O)c1ccc2ccccc2c1 (stereo not drawn) | 344 µM | 0.00304 µM | inactive | inactive | 62% | -33% | inhibition [8]: inactive; inhibition [9]: Active; Activity (Felis catus [4]): 0%
CC1(C)NC1C(O)c1ccccc1 (stereo in doubt; 1b) [listing 1 of 2 here] |  |  | inactive | inactive |  |  | inhibition [10]: inactive; inhibition [11]: Active
CC1(C)NC1C(O)c1ccccc1 (stereo in doubt; 1b) [listing 2 of 2 here] | 344 µM | 0.0644 µM |  |  |  |  | Activity (Felis catus [1]; 2.5 mg/kg): 11.1%; Activity (Felis catus [4]; 2.5 mg/kg): 0%; Activity (Felis catus [5]; 2.5 mg/kg): 0%
CC1(C)NC1C(O)c1ccc(Cl)c(Cl)c1 (stereo not drawn) | 17.4 µM | 0.398 µM | Active | Active | 0% | 0% | Activity (Ileum): Active; Activity (Felis catus [4]): -16%; inhibition [12]: inactive; Activity (Trachea): Active; inhibition [13]: inactive
